We go through 40 compounds from ChEMBL document CHEMBL2169815, “Synthesis and structure-activity relationships of lapacho analogues. 1. Suppression of human keratinocyte hyperproliferation by 2-substituted naphtho[2,3-b]furan-4,9-diones, activation by enzymatic one- and two-electron reduction, and intracellular generation of superoxide” (J Med Chem, 2012).

A value given as a limit tells only on which side of the number the result lay.

Data set [1] relates to HaCaT. Put plainly: Antihyperproliferative activity against human HaCaT cells after 48 hrs by phase contrast microscopy. The data set is classed as functional, cell-based. The method, boiled down: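 HaCaT keratinocytes were exposed for 48 h, then dispersed cells were counted under phase contrast. Inhibition was (1 − test/control) × 100, with test N = 3 and control N = 6–8, checked by Student's t test (P < 0.05). IC50 came from nonlinear regression.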

Data set [2] concerns HaCaT. Put plainly: Cytotoxicity against human HaCaT cells assessed as LDH release at 2 uM after 4 hrs by UV method. Format: cell-based. The method, boiled down: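 HaCaT cells were given compound at 2 μM for 4 h at 37 °C. Extracellular LDH in the supernatant was read by the UV method with pyruvate and NADH and reported as mU/mL. Vehicle control was 0.2% DMSO in medium; Brij 35 plus ultrasound was the positive control. N = 3.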
A general note: LDH leaks from cells whose membrane has failed.

The subject of data set [3] is HaCaT. Put plainly: Induction of superoxide generation in human HaCaT cells at 5 micomol/L after 18 hrs by flow cytometry (reference value: 367.5 +/- 80.1 ). Format: functional. The method, boiled down: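 HaCaT cells grown 24 h at 37 °C in DMEM with 10% FBS, then given compound at 5 μM for 18 h (0.1% DMSO final). DHE loaded for 30 min in the dark. Cells trypsinized and 2-OH-E⁺ fluorescence measured by flow cytometry (FL2, 550–600 nm) on 10000 live cells, dead cells gated out. Mean fluorescence intensity, mean ± SD, N = 3. DMSO-only control.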
A general note: In flow cytometry, cells or beads pass a laser one at a time.

Data set [4] relates to HaCaT. Put plainly: Activity in dicoumarol-treated human HaCaT cells assessed as superoxide generation by flow cytometry (reference value: 407.59 +/- 68.7 ). Format: functional.
The target in data set [5] is NQO1 protein (Homo sapiens) (UniProt Q3B792). Put plainly: Activity of human recombinant NQO-1 assessed as rate of superoxide generation measuring SOD-inhibitable reduction of succinoylated cytochrome c per unit enzyme at 25 umol/ml by spectrophotometry in presence of catalase and DTPA (reference value: 0.2 +/- 0.1 micomol/L/min).
The target of data set [6] is T1, NADPH--cytochrome P450 reductase (Homo sapiens, UniProt P16435).
T1 sequence (P16435 whole entry): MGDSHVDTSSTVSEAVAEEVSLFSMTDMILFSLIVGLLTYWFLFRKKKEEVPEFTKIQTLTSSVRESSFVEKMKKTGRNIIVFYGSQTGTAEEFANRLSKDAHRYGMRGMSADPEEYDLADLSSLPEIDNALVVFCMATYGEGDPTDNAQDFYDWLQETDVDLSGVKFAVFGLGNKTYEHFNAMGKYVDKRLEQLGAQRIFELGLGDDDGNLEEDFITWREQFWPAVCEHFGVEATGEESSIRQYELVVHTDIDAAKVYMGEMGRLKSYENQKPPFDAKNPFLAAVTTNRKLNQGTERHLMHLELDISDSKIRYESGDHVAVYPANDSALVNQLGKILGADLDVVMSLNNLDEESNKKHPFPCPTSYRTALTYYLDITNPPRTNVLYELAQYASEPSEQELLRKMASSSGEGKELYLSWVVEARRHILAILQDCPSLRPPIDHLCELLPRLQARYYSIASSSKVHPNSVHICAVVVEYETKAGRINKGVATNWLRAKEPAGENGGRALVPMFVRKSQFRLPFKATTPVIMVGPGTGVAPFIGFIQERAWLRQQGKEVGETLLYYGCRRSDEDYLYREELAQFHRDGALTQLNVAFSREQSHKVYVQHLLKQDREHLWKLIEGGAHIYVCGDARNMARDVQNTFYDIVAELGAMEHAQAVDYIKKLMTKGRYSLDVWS
Put plainly: Activity of human recombinant cytochrome P450 reductase assessed as rate of superoxide generation measuring SOD-inhibitable reduction of succinoylated cytochrome c per 2 mU enzyme at 100 umol/ml by spectrophotometry in presence of catalase and DTPA (reference value: 0.2 +/- 0.1 micomol/L/min).

For data set [7], the system named is HaCaT. Put plainly: Induction of superoxide generation in human HaCaT cells at 50 uM after 30 min by flow cytometry (reference value: 7.1 +/- 5.2 ). The data set is classed as functional.
Data set [8] concerns HaCaT. Put plainly: Ratio of compound IC50 to beta-lapachone IC50 for human HaCaT cells. The data set is classed as functional.
Data set [9] deals with HaCaT. Put plainly: Ratio of compound IC50 to anthralin IC50 for human HaCaT cells. The data set is classed as functional.

NQO1 protein (Homo sapiens), sequence (Q3B792 as listed by the source): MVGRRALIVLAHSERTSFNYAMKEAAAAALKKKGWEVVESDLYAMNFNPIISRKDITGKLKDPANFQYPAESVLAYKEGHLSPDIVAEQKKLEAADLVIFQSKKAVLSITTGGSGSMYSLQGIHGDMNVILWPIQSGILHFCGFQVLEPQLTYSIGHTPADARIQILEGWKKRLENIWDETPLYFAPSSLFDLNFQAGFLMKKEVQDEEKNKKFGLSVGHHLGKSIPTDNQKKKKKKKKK

For the compound `O=C(c1ccccc1)c1cc2c(o1)C(=O)c1ccccc1C2=O`, the IC50 – broadly, the concentration at which inhibition is half-maximal – in the data set on HaCaT [1] was determined as 720 nM. Also, in the data set on HaCaT [2], the Activity turned out to be 318 mU/ml.

`O=Cc1cc2c(o1)C(=O)c1ccccc1C2=O` returned an IC50 with HaCaT [1] of 2760 nM. Also, the Activity in the data set on HaCaT [2] was determined as 186 mU/ml.

For the compound `CCC(=O)c1cc2c(OC(C)=O)c3ccccc3c(OC(C)=O)c2o1`, the midpoint of inhibition with HaCaT [1], the IC50, lay at 800 nM. In addition, the Activity in the data set on HaCaT [2] was 185 mU/ml.

Take `COc1c2ccccc2c(OC)c2oc(C(=O)c3ccccc3)cc12`: the IC50 in the data set with HaCaT [1] is more than 30000 nM.

On to `N#Cc1ccc(/C=C/c2cc3c(o2)C(=O)c2ccccc2C3=O)cc1`, for which, in the data set with HaCaT [1], the 50% inhibitory concentration (IC50) was found to be 7730 nM.

Consider `O=C(OCc1ccccc1)c1cc2c(o1)C(=O)c1ccccc1C2=O`, for which the IC50 in the data set on HaCaT [1] was more than 30000 nM.

Compound `CCC(=O)c1cc2c(OC)c3ccccc3c(OC)c2o1` had a concentration for half-maximal inhibition (IC50) in the data set on HaCaT [1] of more than 30000 nM.

Compound `CCC(=O)c1cc2c(o1)C(=O)c1ccccc1C2=O` registered a concentration for half-maximal inhibition (IC50) with HaCaT [1] of 630 nM. Besides, the Activity with HaCaT [2] was found to be 270 mU/ml.

With `CC(=O)Oc1c2ccccc2c(OC(C)=O)c2oc(C(=O)c3ccccc3)cc12`, the IC50 in the data set with HaCaT [1] turned out to be 920 nM. Also, in the data set with HaCaT [2], the Activity stood at 193 mU/ml.

In the case of `O=C(O)/C=C/c1cc2c(o1)C(=O)c1ccccc1C2=O`, the IC50 in the data set with HaCaT [1] is more than 30000 nM.

In the data set on HaCaT [1], `CC(C)COC(=O)c1cc2c(o1)C(=O)c1ccccc1C2=O` returned an IC50 of 2860 nM.

For `O=C(Oc1ccccc1)c1cc2c(o1)C(=O)c1ccccc1C2=O`, the 50% inhibitory concentration (IC50) in the data set with HaCaT [1] is more than 30000 nM.

As for `CC1=CC(=O)c2ccccc2C1=O` [MENADIONE], the Flu intensity turned out to be 431.9 in the data set with HaCaT [3], 457.2 in the data set on HaCaT [4] and 44 in the data set on HaCaT [7]. This compound also gave a 50% inhibitory concentration (IC50) in the data set with HaCaT [1] of 15800 nM. Moreover, the Activity in data set [5] is 1 µmol/L/min; in data set [6], 2.1 µmol/L/min.

For `O=C(OCc1cccs1)c1cc2c(o1)C(=O)c1ccccc1C2=O`, in the data set on HaCaT [1], the half-inhibitory concentration (IC50) came out at 14300 nM.

Compound `O=C1c2ccccc2C(=O)c2oc(/C=C/c3ccccc3)cc21` came in with an IC50 with HaCaT [1] of more than 30000 nM.

`COC(=O)c1cc2c(o1)C(=O)c1ccccc1C2=O`: the concentration for half-maximal inhibition (IC50) in the data set on HaCaT [1] was 920 nM. Moreover, the Activity in the data set on HaCaT [2] came out at 190 mU/ml.

The compound `CCOC(=O)c1cc2c(o1)C(=O)c1ccccc1C2=O` registered a 50% inhibitory concentration (IC50) in the data set on HaCaT [1] of 610 nM. Also, in the data set with HaCaT [2], the Activity is recorded as 187 mU/ml.

For `O=C1c2c(O)cccc2Cc2cccc(O)c21` [ANTHRALIN], the Activity with HaCaT [2] was determined as 239 mU/ml.

The compound `N#Cc1cc2c(o1)C(=O)c1ccccc1C2=O` displayed an IC50 in the data set on HaCaT [1] of 890 nM. Also, in the data set with HaCaT [2], the Activity is given as 181 mU/ml.

Take `CCc1noc(-c2cc3c(o2)C(=O)c2ccccc2C3=O)n1`: the figures for the Flu intensity in the data set with HaCaT [3], with HaCaT [4] and in the data set with HaCaT [7] were 1287, 1279 and 17, respectively. In the data set on HaCaT [1], this compound had a half-inhibitory concentration (IC50) of 170 nM. Further, the Activity in data set [5] turned out to be 1.9 µmol/L/min; in data set [6] it was 1.8 µmol/L/min; in the data set on HaCaT [2] it was 157 mU/ml. Further, the “Ratio IC50” value with HaCaT [8] turned out to be 5; in the data set on HaCaT [9], 4.

The compound `CC(C)C(=O)c1cc2c(o1)C(=O)c1ccccc1C2=O` yielded a half-maximal inhibitory concentration (IC50) with HaCaT [1] of 440 nM.

In the case of `O=C(OCc1ccco1)c1cc2c(o1)C(=O)c1ccccc1C2=O`, in the data set on HaCaT [1], the 50% inhibitory concentration (IC50) is 8230 nM.

`O=C(O)c1cc2c(o1)C(=O)c1ccccc1C2=O` showed a half-maximal inhibitory concentration (IC50) with HaCaT [1] of more than 30000 nM.

Regarding `Cc1cc2c(o1)C(=O)c1ccccc1C2=O`, the Flu intensity in the data set with HaCaT [3] is given as 420.2; with HaCaT [4] it was 830.9; in the data set on HaCaT [7], 6.4. This compound yielded an IC50 in the data set on HaCaT [1] of 7540 nM. The Activity in data set [5] stood at 0.2 µmol/L/min; in [6] it was 1.2 µmol/L/min.

In the data set on HaCaT [1], `CCCOC(=O)c1cc2c(o1)C(=O)c1ccccc1C2=O` came in with an IC50 of 1320 nM.

Consider `O=C1c2ccccc2C(=O)c2oc(/C=N/O)cc21`, for which the 50% inhibitory concentration (IC50) in the data set on HaCaT [1] worked out at 2340 nM.

In turn, `O=C(c1ccco1)c1cc2c(o1)C(=O)c1ccccc1C2=O` returned an IC50 in the data set on HaCaT [1] of 550 nM. Besides, the Activity in the data set with HaCaT [2] is reported as 167 mU/ml.

The compound `O=C(c1cccnc1)c1cc2c(o1)C(=O)c1ccccc1C2=O` had a 50% inhibitory concentration (IC50) with HaCaT [1] of 370 nM. For the same compound, in the data set with HaCaT [2], the Activity is recorded as 202 mU/ml.

The compound `O=C(c1cc2c(o1)C(=O)c1ccccc1C2=O)c1cccs1` gave an IC50 in the data set with HaCaT [1] of 670 nM. For the same compound, the Activity with HaCaT [2] was 169 mU/ml.

In turn, `O=C1c2ccccc2C(=O)c2oc([N+](=O)[O-])cc21` came in with an IC50 in the data set with HaCaT [1] of 2000 nM.

`O=C1c2ccccc2C(=O)c2oc(-c3nnn[nH]3)cc21` yielded an IC50 in the data set on HaCaT [1] of more than 30000 nM. The Activity in the data set on HaCaT [2] amounted to 380 mU/ml.

For the compound `CC(C)OC(=O)c1cc2c(o1)C(=O)c1ccccc1C2=O`, the half-inhibitory concentration (IC50) in the data set with HaCaT [1] was determined as 990 nM.

In turn, `CCOC(=O)/C=C/c1cc2c(o1)C(=O)c1ccccc1C2=O` registered a half-maximal inhibitory concentration (IC50) with HaCaT [1] of 2510 nM.

In turn, `O=C(OC1CCCCC1)c1cc2c(o1)C(=O)c1ccccc1C2=O` displayed a half-maximal inhibitory concentration (IC50) in the data set on HaCaT [1] of 2930 nM.

In turn, `CCOC(=O)C(=Cc1cc2c(o1)C(=O)c1ccccc1C2=O)C(=O)OCC` returned a half-maximal inhibitory concentration (IC50) in the data set on HaCaT [1] of 1110 nM. Moreover, the Activity in the data set with HaCaT [2] worked out at 186 mU/ml.

`CCc1cc2c(o1)C(=O)c1ccccc1C2=O`: in the data set on HaCaT [1], 12200 nM corresponded to half-maximal inhibition (IC50).

`CC1(C)CCC2=C(O1)c1ccccc1C(=O)C2=O` [LAPACHONE] had a half-maximal inhibitory concentration (IC50) in the data set on HaCaT [1] of 900 nM. The Activity in the data set on HaCaT [2] was 268 mU/ml.

In the case of `CCN(CC)C(=O)c1cc2c(o1)C(=O)c1ccccc1C2=O`, inhibition in the data set on HaCaT [1] was half-maximal at 240 nM (IC50). In addition, the Activity in the data set with HaCaT [2] came out at 226 mU/ml.

Regarding `CC(=O)c1cc2c(o1)C(=O)c1ccccc1C2=O` [NAPABUCASIN], the Flu intensity in the data set with HaCaT [3] worked out at 725.5; in the data set on HaCaT [4] it was 741.4; in the data set on HaCaT [7] it was 20.5. The Activity in data set [5] amounted to 1.4 µmol/L/min; in [6], 3 µmol/L/min; in the data set with HaCaT [2] it was 255 mU/ml.

For `O=C1c2ccccc2C(=O)c2occc21`, the Flu intensity worked out at 452.5 with HaCaT [3], 601.1 with HaCaT [4] and 13 in the data set on HaCaT [7]. This compound also returned an IC50 with HaCaT [1] of 3850 nM. In addition, the Activity in data set [5] was 0.4 µmol/L/min; in [6], 2.2 µmol/L/min.
